High-throughput results: PubChem, Broad Institute
Compounds with a hit are over-represented: about 2.9% of the library has one in this group of screens.
Cneo AK release – causes C. neoformans cell lysis. hit rate 0.2% among 360,000. AID 651654. lysis activity, % at 15 µM. adenylate kinase release luminescence, 4 h; normalised: neutral wells 0, clomiphene wells 100;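 active = mean lysis activity across replicates of at least 80%, whatever share of replicates individually reach that level; inactive = mean lysis activity below 80%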
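Assay system: C. neoformans cells. Amount: yeast cell density of 5 × 10^6 cells/mL. Technique: AK luminescence. Buffer or medium: YPD. Times: static 4 h at 37 °C with compound, 1 h detection. Dosing: single-point compound dose. Read-out: lysis from increased AK signal.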
PGC1a acetyl inh – lowers PGC1a acetylation signal in U2OS cells; inhibition, % at 15.6 µM; AlphaScreen anti-acetyl-lysine; with virally co-expressed GCN5 acetyltransferase; hit rate 0.17% among 350,000;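 active = every replicate shows inhibition of at least 40%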;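 note: 0% = neutral control wells and 100% = positive control wells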
Ecoli rRNA inh – inhibits bacterial ribosomal RNA function over humanized ribosomes; E. coli WT GFP vs humanized-ribosome RFP mutants, fluorescence, 24 h; active compounds read low; DMSO median 0, no signal -100; GFP signal change (wild-type ribosome), % (test concentration not listed); hit rate 1.6% among 350,000;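 active = significant combined selectivity score with lowered wild-type GFP, culture density cut under 30%, mutant RFP and density less affected; inactive = any of these conditions unmet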
FGF22 binding – shifts melting point of recombinant human FGF22. Q9HCT0. recombinant FGF22 thermal shift, SYPRO orange fluorescence; percent of sucrose octasulfate shift, DMSO zero. activity (Tm shift, normalised), % at 9.99 µM. hit rate 1.5% among 340,000. AID 651658;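 active = mean Tm shift, scaled 0 neutral to 100 positive control, at about 1.3% or above, every replicate too, limit read from the data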
Target sequence (Q9HCT0 whole entry, looked up): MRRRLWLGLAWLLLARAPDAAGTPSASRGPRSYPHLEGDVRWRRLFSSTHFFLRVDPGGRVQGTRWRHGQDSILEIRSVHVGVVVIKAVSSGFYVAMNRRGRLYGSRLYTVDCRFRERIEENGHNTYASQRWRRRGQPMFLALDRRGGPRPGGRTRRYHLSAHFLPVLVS
Vif imaging – HIV Vif inhibition; HEK293T cells, Vif self-association by quenched fluorescence, imaging, 24 h; inhibition, % at 7.49 µM; AID 602346; hit rate 0.35% among 340,000; in the data active = inhibition above about 50%, passing the limit was not always enough
PglD inh – inhibitors of Campylobacter jejuni PglD acetyltransferase | hit rate 0.098% among 360,000 | purified PglD enzyme, DTNB colorimetric CoA detection | inhibition, % at 12.5 µM | AID 602405; in the data active = inhibition above about 16%, passing the limit was not always enough
Starred values were filed as active, the others as inactive; . = not tested or not shown.

SMILES | Cneo AK release | PGC1a acetyl inh | Ecoli rRNA inh | FGF22 binding | Vif imaging | PglD inh
Cc1cc(NC(=O)c2ccccc2NS(=O)(=O)c2c(C)c(C)cc(C)c2C)no1 | -0.5 | -7.1 | . | . | -13.5 | 1.8
CCCNC(=O)[C@H]1[C@H](CO)[C@H]2Cn3c(cccc3=O)[C@@H]1N2C(=O)C1CCC1 | -3.0 | -0.2 | 0.1 | 0.0 | . | 2.4
Cc1cccc(NC(=S)Nc2cccc(C(F)(F)F)c2)n1 | 15.9 | . | . | . | 7.0 | 3.5
CCCN(C)C[C@H]1OCCCC[C@@H](C)Oc2ccc(NS(=O)(=O)c3cccs3)cc2C(=O)N([C@H](C)CO)C[C@@H]1C | . | 5.7 | 2.4 | -0.1 | . | .
Cn1cnc(S(=O)(=O)N[C@H]2C=C[C@H](CC(=O)NCC3CC3)O[C@H]2CO)c1 | 3.9 | 7.0 | -0.4 | -1.4 | . | 2.5
CCCN=Cc1c(CCC)[nH]n(-c2nc3ccccc3s2)c1=O | 21.1 | -1.1 | . | . | -1.8 | 5.4
COc1ccc2c3c(n(C)c2c1)[C@H](CO)N(C(=O)C1CCCCC1)CC31CCN(C(=O)Nc2cccc(F)c2)CC1 | . | -8.1 | -2.6 | . | . | .
C=CCN(C(=O)c1csnn1)C(C(=O)NCc1ccccc1)c1ccccc1F (stereo not drawn) | -1.2 | . | 0.6 | -0.8 | -2.1 | 0.0
O=C(Nc1ccc(OC(F)(F)F)cc1)N1CCN(c2ccnc3cc(Cl)ccc23)CC1 | . | -5.5 | -29.0* | 0.0 | -4.0 | .
CCC(=O)c1ccc(OCC(=O)Nc2nn3cnnc3s2)cc1 | 0.1 | 3.6 | . | . | 68.1* | -2.8
O=C(Nc1cccc(F)c1)N[C@H]1CC[C@@H](CCNS(=O)(=O)c2cccc(Cl)c2)O[C@@H]1CO | 105.8* | -1.8 | -2.2 | -0.4 | . | -1.4
COc1ccc(CCNC(=S)NCCc2c[nH]c3ccccc23)cc1 | . | . | -33.2* | 1.4* | -5.3 | .
Cc1nonc1CN(C)C(=O)c1ccc(OC2CCN(C(=O)c3cccnc3)CC2)cc1 | 2.2 | 1.2 | . | 44.1* | -3.2 | 3.0
CCOc1ccc(C(C)NC(=S)NCc2ccc(Cl)cc2)cc1 (stereo not drawn) | . | . | -0.7 | 43.3* | -14.8 | .
O=C(Nc1cccc(F)c1)N1C[C@H]2[C@@H](c3ccccc31)[C@@H](CO)N2C(=O)c1cccnc1 | -2.3 | -2.2 | -1.5 | 0.7 | . | -0.1
COc1ccccc1NC(=O)C(=O)NCC1COc2ccccc2O1 (stereo not drawn) | 0.1 | -12.3 | -22.9* | 0.1 | 0.7 | -0.1
CCOC(=O)c1nc(C)sc1-c1ccnn1S(=O)(=O)c1ccccc1C(F)(F)F | 0.5 | -8.5 | . | 0.0 | -3.3 | 2.5
Cc1ccc(NC(=O)Nc2cccc([N+](=O)[O-])c2)nc1 | . | -6.8 | -1.0 | 43.0* | -1.5 | .
O=C(O)c1ccc(NS(=O)(=O)c2cccc(C(=O)Nc3ccc(Br)cc3)c2)cc1 | -0.8 | -14.4 | -27.2* | . | 2.4 | 6.0
O=C(CCl)Nc1cc(SCC(O)CO)cc([N+](=O)[O-])c1 (stereo not drawn) | . | 52.5* | 2.9 | 42.5 | -19.7 | .
C[C@@H]1CN([C@H](C)CO)C(=O)c2cc(NS(=O)(=O)c3ccccc3)ccc2O[C@H]1CN(C)C(=O)NC1CCCCC1 | 95.9* | 0.9 | 0.5 | -0.1 | . | 0.3
Cc1cccc(C(=O)N2CCN=C2SCc2ccc([N+](=O)[O-])cc2)c1 | . | -5.0 | -7.2 | 0.2 | 3.8 | .
C[C@@H]1CCCCO[C@@H](CN(C)C(=O)Nc2cccc3ccccc23)[C@H](C)CN([C@@H](C)CO)C(=O)c2cc(NS(=O)(=O)c3cn(C)cn3)ccc2O1 | -16.4 | -11.6 | -1.4 | -0.6 | . | -3.3
CCc1ccc(/C=C2/C(=O)N(c3ccccc3)C(=S)N2CC(=O)OC)s1 | -7.7 | 1.7 | . | . | 1.3 | -2.7
O=C(C[C@@H]1CC[C@@H]2[C@H](COC[C@H](O)CN2Cc2cccc(C(F)(F)F)c2)O1)NCCc1ccccc1 | 1.6 | -4.8 | -4.9 | 0.1 | . | 0.8
COc1ccc(C(=O)Nc2ccc3oc(Cc4ccc(Cl)cc4)nc3c2)cc1OC | -1.4 | -5.0 | -14.5* | 0.0 | -11.3 | -1.5
C[C@H](CO)N1C[C@H](C)[C@H](CN(C)C(=O)Nc2cccc3ccccc23)Oc2ccc(NC(=O)Nc3ccccc3)cc2C1=O | 101.3* | -4.8 | 2.7 | -0.3 | . | -1.9
O=C1c2ccccc2CCC12OC2c1ccc([N+](=O)[O-])cc1 (stereo not drawn) | . | . | 1.3 | 43.6* | 7.9 | .
CCOc1c(Br)cc(C(N)=O)cc1OCc1ccccc1 | . | . | -37.3 | -0.6 | 1.5 | .
O=C(Nc1ccccc1)N1CCCCN2[C@H](CO)[C@@H](c3ccc(C#CC4CC4)cc3)[C@@H]2C1 | 100.5* | 4.3 | -55.6 | -0.3 | . | -1.6
